ChEMBL document CHEMBL3108700, “Designing anti-inflammatory drugs from parasitic worms: a synthetic small molecule analogue of the Acanthocheilonema viteae product ES-62 prevents development of collagen-induced arthritis” (J Med Chem, 2013)
The source made the active and inactive calls. No rule for the calls is given here.

How the values were obtained:
[1] = biological target: T1, Toll-like receptor 9 (Mus musculus) (UniProt Q9EQU3); experiment: Inhibition of TLR9 in BALB/c mouse BMDM assessed as downregulation of CpG-stimulated IL-6 level at 5 ug/ml preincubated for 18 hrs followed by CpG challenge measured after 24 hrs by ELISA relative to control
T1 sequence (whole entry): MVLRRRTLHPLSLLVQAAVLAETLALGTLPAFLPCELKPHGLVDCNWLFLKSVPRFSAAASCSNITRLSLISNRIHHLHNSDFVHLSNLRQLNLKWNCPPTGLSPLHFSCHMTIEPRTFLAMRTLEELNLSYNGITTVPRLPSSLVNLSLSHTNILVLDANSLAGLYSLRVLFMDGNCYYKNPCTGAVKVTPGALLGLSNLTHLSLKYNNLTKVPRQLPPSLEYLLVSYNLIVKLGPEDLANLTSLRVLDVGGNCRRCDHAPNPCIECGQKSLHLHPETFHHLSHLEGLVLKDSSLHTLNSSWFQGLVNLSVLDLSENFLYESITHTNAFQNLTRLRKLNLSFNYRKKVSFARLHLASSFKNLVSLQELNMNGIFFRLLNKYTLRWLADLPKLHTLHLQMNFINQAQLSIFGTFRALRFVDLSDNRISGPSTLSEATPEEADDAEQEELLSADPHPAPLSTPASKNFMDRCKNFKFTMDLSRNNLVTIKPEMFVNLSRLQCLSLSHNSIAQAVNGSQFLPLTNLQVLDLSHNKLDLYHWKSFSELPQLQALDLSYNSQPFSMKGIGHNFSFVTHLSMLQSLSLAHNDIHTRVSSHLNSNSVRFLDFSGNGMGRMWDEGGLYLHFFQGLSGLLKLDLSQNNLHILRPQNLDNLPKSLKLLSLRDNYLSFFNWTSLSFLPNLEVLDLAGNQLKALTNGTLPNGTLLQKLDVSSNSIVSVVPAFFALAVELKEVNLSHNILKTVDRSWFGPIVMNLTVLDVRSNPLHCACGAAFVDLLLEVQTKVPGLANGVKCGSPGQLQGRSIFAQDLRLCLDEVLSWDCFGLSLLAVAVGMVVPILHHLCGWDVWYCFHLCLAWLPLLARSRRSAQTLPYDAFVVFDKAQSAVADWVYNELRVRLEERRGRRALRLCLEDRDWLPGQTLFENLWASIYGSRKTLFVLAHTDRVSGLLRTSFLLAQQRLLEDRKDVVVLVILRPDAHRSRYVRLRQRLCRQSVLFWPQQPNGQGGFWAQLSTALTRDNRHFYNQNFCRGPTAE
Summary of the method: (§1)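 BALB/c male bone marrow macrophages were differentiated 7 days with L929 supernatant (≥99% CD11b+/F4/80+). Cells were plated at 2 × 10^5/well in triplicate, rested overnight, and given compounds at 5 μg/mL for 18 h. They were then stimulated with 100 ng/mL S. minnesota LPS, 10 ng/mL Pam3CSK4 (BLP) or 0.01 μM CpG for 24 h. Supernatant IL-12p40 and IL-6 were measured by ELISA (sensitivity 16 pg/mL).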

[2] = biological target: T1, Toll-like receptor 9 (Mus musculus); experiment: Inhibition of TLR9 in BALB/c mouse BMDM assessed as downregulation of CpG-stimulated IL-12p40 level at 5 ug/ml preincubated for 18 hrs followed by CpG challenge measured after 24 hrs by ELISA relative to control; summary of the method: as §1
TLR2/TLR6 (Mus musculus) [3] = biological target: T2, TLR2/TLR6 (Mus musculus) (UniProt Q9QUN7+Q9EPW9); experiment: Inhibition of TLR2/6 in BALB/c mouse BMDM assessed as downregulation of BLP-stimulated IL-6 level at 5 ug/ml preincubated for 18 hrs followed by BLP challenge measured after 24 hrs by ELISA relative to control; assay type: protein-complex assay; summary of the method: as §1
[4] = biological target: T3, Toll-like receptor 4 (Mus musculus) (UniProt Q9QUK6); experiment: Inhibition of TLR4 in BALB/c mouse BMDM assessed as downregulation of LPS-stimulated IL-6 level at 5 ug/ml preincubated for 18 hrs followed by LPS challenge measured after 24 hrs by ELISA relative to control; summary of the method: as §1
T3 sequence (whole entry): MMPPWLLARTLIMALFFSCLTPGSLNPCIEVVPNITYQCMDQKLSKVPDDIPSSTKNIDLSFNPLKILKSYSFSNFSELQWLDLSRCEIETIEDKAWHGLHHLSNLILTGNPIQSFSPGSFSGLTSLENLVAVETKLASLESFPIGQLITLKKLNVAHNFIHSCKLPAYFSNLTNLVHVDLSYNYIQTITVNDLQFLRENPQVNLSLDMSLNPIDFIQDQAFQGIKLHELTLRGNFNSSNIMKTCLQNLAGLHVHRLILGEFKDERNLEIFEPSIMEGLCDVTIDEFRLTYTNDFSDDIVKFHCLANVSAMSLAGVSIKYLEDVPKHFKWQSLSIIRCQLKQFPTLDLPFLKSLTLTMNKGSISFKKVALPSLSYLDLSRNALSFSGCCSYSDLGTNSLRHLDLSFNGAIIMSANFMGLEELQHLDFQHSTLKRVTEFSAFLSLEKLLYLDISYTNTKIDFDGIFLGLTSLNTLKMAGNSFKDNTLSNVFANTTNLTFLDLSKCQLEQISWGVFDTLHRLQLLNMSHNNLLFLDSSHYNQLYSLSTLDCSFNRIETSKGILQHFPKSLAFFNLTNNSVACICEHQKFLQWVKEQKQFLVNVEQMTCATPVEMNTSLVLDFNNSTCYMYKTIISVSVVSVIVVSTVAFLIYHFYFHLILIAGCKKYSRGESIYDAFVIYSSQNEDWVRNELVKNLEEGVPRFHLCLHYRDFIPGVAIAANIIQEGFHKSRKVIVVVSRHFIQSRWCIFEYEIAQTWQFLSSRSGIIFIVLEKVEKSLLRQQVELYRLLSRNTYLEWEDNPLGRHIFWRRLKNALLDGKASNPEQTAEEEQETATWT

TLR2/TLR6 (Mus musculus) [5] = biological target: T2, TLR2/TLR6 (Mus musculus); experiment: Inhibition of TLR2/6 in BALB/c mouse BMDM assessed as downregulation of BLP-stimulated IL-12p40 level at 5 ug/ml preincubated for 18 hrs followed by BLP challenge measured after 24 hrs by ELISA relative to control; assay type: protein-complex assay; summary of the method: as §1
[6] = biological target: T3, Toll-like receptor 4 (Mus musculus); experiment: Inhibition of TLR4 in BALB/c mouse BMDM assessed as downregulation of LPS-stimulated IL-12p40 level at 5 ug/ml preincubated for 18 hrs followed by LPS challenge measured after 24 hrs by ELISA relative to control; summary of the method: as §1

| Structure (SMILES) | inhibition [1] | inhibition [2] | inhibition (TLR2/TLR6 (Mus musculus) [3]) | inhibition [4] | inhibition (TLR2/TLR6 (Mus musculus) [5]) | inhibition [6] |
| --- | --- | --- | --- | --- | --- | --- |
| COc1cccc(C(=O)NCCN2CCOCC2)c1 | Active | inactive | inactive | inactive | Active | Active |
| Cc1ccc(CS(=O)(=O)CC[N+]2(C)CCCC2)cc1 | inactive | inactive | inactive | inactive | Active | Active |
| C[N+](C)(C)CCOP(=O)(O)Cc1ccc(Br)cc1 | inactive | inactive | inactive | inactive | Active | Active |
| CN(C)CCS(=O)(=O)Nc1ccc(F)cc1 | inactive | inactive | inactive | inactive | inactive | Active |
| Cc1ccc(CS(=O)(=O)CCCN2CCOCC2)cc1 | inactive | inactive | inactive | inactive | inactive | inactive |
| Cc1ccc(CNS(=O)(=O)CCN2CCCC2)cc1 | inactive | inactive | inactive | inactive | inactive | inactive |
| CN(C)CCNS(=O)(=O)Cc1ccc(Br)cc1 | inactive | inactive | inactive | inactive | inactive | inactive |
| CN(C)CCNCCS(=O)(=O)c1ccccc1 | inactive | inactive | inactive | inactive | inactive | inactive |
| CN(C)CCNS(=O)(=O)Cc1ccccc1 | inactive | inactive | inactive | inactive | inactive | inactive |
| O=S(=O)(CCNCCCO)c1ccccc1 | inactive | inactive | inactive | inactive | Active | inactive |
| O=S(=O)(CCCN1CCOCC1)Cc1ccc(Br)cc1 | inactive | inactive | Active | inactive | inactive | inactive |
| O=S(=O)(CCN1CCSCC1)c1ccccc1 | inactive | inactive | inactive | Active | inactive | Active |
| CN(C)CCCOP(=O)(O)Oc1ccc(NC(=O)OC(C)(C)C)cc1 | inactive | inactive | inactive | inactive | inactive | inactive |
| C[N+]1(CCCS(=O)(=O)Cc2ccc(Br)cc2)CCOCC1 | inactive | inactive | inactive | inactive | inactive | inactive |

Second part, the compound after the results:

| inhibition [1] | inhibition [2] | inhibition (TLR2/TLR6 (Mus musculus) [3]) | inhibition [4] | inhibition (TLR2/TLR6 (Mus musculus) [5]) | inhibition [6] | Structure (SMILES) |
| --- | --- | --- | --- | --- | --- | --- |
| inactive | inactive | inactive | inactive | Active | inactive | O=C(CCN1CCOCC1)NCc1cccc2cnccc12 |
| inactive | inactive | inactive | inactive | inactive | Active | CN(C)CCN(C)CCS(=O)(=O)Nc1ccccc1 |
| inactive | inactive | inactive | inactive | inactive | Active | O=S(=O)(CCN1CCCC1)Nc1ccc(F)cc1 |
| inactive | inactive | inactive | inactive | inactive | inactive | CN(C)CCOP(=O)(O)Cc1ccc(Br)cc1 |
| inactive | inactive | inactive | inactive | inactive | inactive | Cc1ccc(CP(=O)(O)OCCN(C)C)cc1 |
| inactive | inactive | inactive | inactive | inactive | inactive | O=S(=O)(CCCN1CCCC1)Cc1ccc(Br)cc1 |
| Active | inactive | inactive | inactive | inactive | Active | COc1cccc(C(=O)NCCCN(C)C)c1 |
| inactive | Active | inactive | inactive | inactive | Active | O=S(=O)(CCN1CCCC1)Nc1ccccc1 |
| inactive | inactive | inactive | inactive | Active | Active | COc1ccc2c(CS(=O)(=O)NCCN(C)C)cc(=O)oc2c1 |
| Active | inactive | inactive | inactive | Active | Active | COc1cccc(C(=O)NCCN2CCCC2)c1 |
